Data set [1] deals with T1, CYP2C9 (Homo sapiens, UniProt P11712). The experiment in a line: Inhibition of human recombinant CYP2C9 at 10 uM by spectrofluorimetry. The format is ADME. An outline of the steps:
(§1)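 Compounds were tested at 10 µM in duplicate in a spectrofluorometric assay, with 0.25% final methanol and 0.25% final acetonitrile. Fluorescence at t = 0 was subtracted from fluorescence after incubation. Signal was compared with solvent-vehicle controls, and percent of control activity was reported as percent inhibition.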

The target of data set [2] is T2, CYP3A4 (Homo sapiens, UniProt P08684). The experiment in a line: Inhibition of CYP3A4 at 10 uM. The format is ADME. An outline of the steps:
as §1

In data set [3] the target is T1, CYP2C9. The experiment in a line: Inhibition of CYP2C9 at 10 uM. The format is ADME. In short, it runs like this: as §1
The target in the next data set is T3, CYP1A2 (Homo sapiens, UniProt P05177).
T3 sequence (P05177 whole entry): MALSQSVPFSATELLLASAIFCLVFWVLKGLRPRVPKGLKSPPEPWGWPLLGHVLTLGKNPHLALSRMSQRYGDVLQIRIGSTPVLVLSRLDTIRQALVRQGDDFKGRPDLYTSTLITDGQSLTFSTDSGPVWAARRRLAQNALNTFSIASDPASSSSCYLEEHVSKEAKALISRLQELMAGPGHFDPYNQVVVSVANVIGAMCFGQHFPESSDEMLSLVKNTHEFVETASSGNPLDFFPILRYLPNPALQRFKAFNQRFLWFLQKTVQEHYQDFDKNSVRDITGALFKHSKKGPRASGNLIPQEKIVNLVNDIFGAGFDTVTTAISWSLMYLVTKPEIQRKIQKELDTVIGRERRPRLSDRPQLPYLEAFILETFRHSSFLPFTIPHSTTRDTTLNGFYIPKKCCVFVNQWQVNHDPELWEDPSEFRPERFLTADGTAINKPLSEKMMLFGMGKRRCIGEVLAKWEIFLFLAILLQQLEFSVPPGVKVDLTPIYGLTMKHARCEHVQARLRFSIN
The experiment in a line: Inhibition of human recombinant CYP1A2 at 10 uM by spectrofluorimetry. The format is ADME. An outline of the steps:
as §1

For another data set, the target named is T4, CYP2B6 (Homo sapiens, UniProt P20813).
T4 sequence (P20813 whole entry): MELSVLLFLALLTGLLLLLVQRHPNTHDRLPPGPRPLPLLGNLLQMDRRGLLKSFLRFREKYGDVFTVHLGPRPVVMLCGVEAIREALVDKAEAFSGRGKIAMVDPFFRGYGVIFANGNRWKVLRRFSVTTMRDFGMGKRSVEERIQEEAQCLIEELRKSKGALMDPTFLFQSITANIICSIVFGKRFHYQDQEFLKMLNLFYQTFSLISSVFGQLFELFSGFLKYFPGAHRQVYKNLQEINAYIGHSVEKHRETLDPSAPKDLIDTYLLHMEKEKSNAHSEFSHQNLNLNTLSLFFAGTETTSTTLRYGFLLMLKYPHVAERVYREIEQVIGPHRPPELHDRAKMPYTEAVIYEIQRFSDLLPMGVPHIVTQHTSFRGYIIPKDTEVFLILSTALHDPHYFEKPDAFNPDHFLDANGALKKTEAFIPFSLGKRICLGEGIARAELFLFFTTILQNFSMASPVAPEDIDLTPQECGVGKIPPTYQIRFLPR
The experiment in a line: Inhibition of human recombinant CYP2B6 at 10 uM by spectrofluorimetry. In kind it is ADME. An outline of the steps: as §1

A further data set deals with CYP2C19 (Homo sapiens, UniProt P33261). The experiment in a line: Inhibition of human recombinant CYP2C19 at 10 uM by spectrofluorimetry. The format is ADME. An outline of the steps: as §1
In data set [4] the target is T2, CYP3A4. The experiment in a line: Inhibition of human recombinant CYP3A4 at 10 uM by spectrofluorimetry. The format is ADME. An outline of the steps:
as §1

Data set [5] is described as follows: Displacement of [125I]angiotensin 2 from AT1 receptor in rat liver membrane after 2 hrs by gamma counting. In kind it is cell membranes. In short, it runs like this:
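Rat liver membranes (5 mg original tissue) were incubated with 0.03 nM [125I]Ang II and varied test-compound concentrations. Incubation was 2 h at 25 °C. Bound and free label were separated by filtration on PEI-soaked GF/B filters and bound label was gamma counted. Nonspecific binding was taken with 1 µM Ang II.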
(In general: Displacement assays read how much labelled ligand stays bound in the presence of the test substance.)

The values that follow come from ChEMBL document CHEMBL1165972, “Selective angiotensin II AT(2) receptor agonists with reduced CYP 450 inhibition” (Bioorg Med Chem, 2010).

Where only a bound is given, the exact number is not on record here.

T2 sequence (P08684 whole entry): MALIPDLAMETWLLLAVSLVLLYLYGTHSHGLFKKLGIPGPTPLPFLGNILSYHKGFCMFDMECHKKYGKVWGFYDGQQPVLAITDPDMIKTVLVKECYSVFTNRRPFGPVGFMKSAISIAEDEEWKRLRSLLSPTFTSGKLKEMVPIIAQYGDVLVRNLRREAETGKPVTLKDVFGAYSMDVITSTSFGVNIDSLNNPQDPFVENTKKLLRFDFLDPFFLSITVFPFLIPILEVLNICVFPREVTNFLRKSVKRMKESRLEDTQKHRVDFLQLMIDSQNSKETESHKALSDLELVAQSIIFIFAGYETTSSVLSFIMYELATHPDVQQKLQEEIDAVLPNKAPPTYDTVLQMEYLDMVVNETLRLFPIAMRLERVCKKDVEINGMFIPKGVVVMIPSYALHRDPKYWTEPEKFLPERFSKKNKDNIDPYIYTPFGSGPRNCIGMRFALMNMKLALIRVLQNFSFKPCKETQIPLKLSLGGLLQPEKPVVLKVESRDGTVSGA
T1 sequence (P11712 whole entry): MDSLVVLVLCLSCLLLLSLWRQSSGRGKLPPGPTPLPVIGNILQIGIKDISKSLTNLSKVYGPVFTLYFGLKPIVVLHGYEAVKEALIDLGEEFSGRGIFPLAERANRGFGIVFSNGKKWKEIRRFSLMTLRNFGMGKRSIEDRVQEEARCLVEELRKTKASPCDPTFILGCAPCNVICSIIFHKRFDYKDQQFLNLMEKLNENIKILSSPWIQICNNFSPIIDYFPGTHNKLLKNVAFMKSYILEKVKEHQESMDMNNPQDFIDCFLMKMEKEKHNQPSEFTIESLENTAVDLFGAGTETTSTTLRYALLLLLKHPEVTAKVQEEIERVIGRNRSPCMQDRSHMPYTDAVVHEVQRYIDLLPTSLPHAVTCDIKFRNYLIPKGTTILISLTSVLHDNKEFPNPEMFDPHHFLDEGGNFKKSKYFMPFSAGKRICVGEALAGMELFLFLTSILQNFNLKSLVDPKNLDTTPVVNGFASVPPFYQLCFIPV
CYP2C19, sequence (P33261 whole entry): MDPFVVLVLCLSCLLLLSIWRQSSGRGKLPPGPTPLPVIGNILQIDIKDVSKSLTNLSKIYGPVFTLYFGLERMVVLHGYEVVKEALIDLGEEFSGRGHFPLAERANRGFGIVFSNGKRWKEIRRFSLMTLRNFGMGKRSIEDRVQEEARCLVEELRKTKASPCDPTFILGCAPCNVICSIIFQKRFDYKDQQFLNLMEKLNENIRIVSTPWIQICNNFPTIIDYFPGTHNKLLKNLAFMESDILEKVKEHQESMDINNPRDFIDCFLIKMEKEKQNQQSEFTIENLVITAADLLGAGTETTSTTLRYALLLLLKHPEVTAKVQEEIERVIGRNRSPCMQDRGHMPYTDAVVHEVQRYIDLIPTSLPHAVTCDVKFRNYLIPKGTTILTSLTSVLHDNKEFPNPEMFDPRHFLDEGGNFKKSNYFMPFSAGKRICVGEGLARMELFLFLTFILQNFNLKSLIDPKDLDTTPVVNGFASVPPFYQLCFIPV

What is called inhibition is the share of the control response that was lost under treatment. For orientation: Ki means a measure of affinity in units of concentration, obtained from inhibition or displacement. Low values mean a stronger hold on the target, high ones a looser hold on the target. Turning to `CCCCOC(=O)NS(=O)(=O)c1sc(CC(C)C)cc1-c1ccc(Cn2ccnc2)cc1` [BULOXIBUTID], the inhibition at 10 µM on CYP2C9 [1] was 94%; against CYP3A4 [2], 82%; against CYP2C9 [3], 94%; on CYP1A2, 63%; on CYP2B6, 40%; at CYP2C19 it was 67%. The inhibition at 10 µM on CYP3A4 [4] was 82%. This compound also returned an inhibition constant (Ki) in data set [5] of more than 10 µM.
